The values below come from ChEMBL document CHEMBL1817543, “New nitric oxide or hydrogen sulfide releasing aspirins” (J Med Chem, 2011).

Active and inactive are the calls of the source. The calls are words filed in the database; no cut-off is given here.

In data set [1] the test system is Aorta. As to the kind of experiment: Vasodilatory activity at endothelium denuded Wistar rat thoracic aorta assessed as relaxation of phenylephrine-induced contraction. In kind it is functional, tissue-based. The gist of the method: (§1)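 Male Wistar rat (180–200 g) thoracic aorta strips at 37 °C, 95% O2/5% CO2, pH 7.4, equilibrated 1.5 h, then precontracted with 1 μM L-phenylephrine. Cumulative vasodilator concentrations added at plateau; isometric recording. EC50 ± SEM from at least five experiments. ODQ runs: 1 μM inhibitor added before contraction, preincubated ≥30 min before vasodilator.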

Data set [2] relates to Aorta. The experiment in a line: Vasodilatory activity at endothelium denuded Wistar rat thoracic aorta assessed as relaxation of phenylephrine-induced contraction preincubated for 30 mins before phenylephrine challenge in presence of 1 uM soluble guanylate cyclase inhibitor H-[1,2,4]Oxadiazolo[4,3-a]quinoxalin-1-one. The data set is classed as functional, tissue-based. The gist of the method: as §1

A further data set deals with Platelet. As to the kind of experiment: Antiaggregatory activity in plasma rich human platelets assessed as inhibition of collagen-induced platelet aggregation at 300 uM preincubated for 10 mins before collagen challenge measured 10 mins after stimulus addition. In kind it is functional. A digest of the protocol: (§2)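 Human PRP from citrated venous blood of drug-free healthy volunteers, centrifuged 210g for 20 min. Compound (vehicle 0.5% DMSO) preincubated 10 min, then collagen at submaximal 0.8–1.5 μg/mL. Light-transmission aggregometry with stirring at 1000 rpm, 37 °C, recorded 10 min. Reported as % inhibition versus control (at 300 μM) or IC50 by nonlinear regression. At least five experiments.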

For data set [3], the system named is Aorta. The experiment in a line: Vasodilatory activity at endothelium denuded Wistar rat thoracic aorta assessed as relaxation of KCl-induced contraction preincubated for 30 mins before KCl challenge in presence of 10 uM ATP-modulated K+ channel inhibitor glibenclamide. The data set is classed as functional, tissue-based. The gist of the method: (§3)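 Endothelium-denuded thoracic aorta strips from male Wistar rats (180–200 g) at 37 °C, gassed 95% O2/5% CO2, pH 7.4. Equilibrated 1.5 h, contracted with 25 mM KCl, then cumulative compound concentrations added at plateau; isometric tension recorded. EC50 ± SEM; at least five experiments. For glibenclamide runs, 10 μM added before contraction, ≥30 min before vasodilator.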

The subject of data set [4] is Aorta. As to the kind of experiment: Vasodilatory activity at endothelium denuded Wistar rat thoracic aorta assessed as relaxation of KCL-induced contraction preincubated for 30 mins before KCL challenge. The data set is classed as functional, tissue-based. A digest of the protocol:
as §3

A short description of data set [5]: Chemical stability of the compound in acidic medium assessed as unchanged compound after 3 hrs at pH 1 by RP-HPLC analysis. The data set is classed as physicochemical. The following applies: read-out: Stability. The gist of the method:
(§4)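 A 0.5 mM DMSO solution (2 mL) was diluted to 10 mL with 0.1 M HCl (pH 1.0) or 50 mM phosphate buffer (pH 7.4). Held at 37 ± 0.5 °C and sampled over time by RP-HPLC on C18 with acetonitrile/water 0.1% TFA gradient. Percent unchanged reported at 3 h. Triplicate.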

The nature of data set [6]: Half life in human serum at 200 uM by RP-HPLC analysis. In kind it is ADME. A digest of the protocol:
(§5)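 DMSO stock (10 mM) added to prewarmed human serum (male AB plasma) to a final 200 μM. Incubated at 37 ± 0.5 °C; aliquots deproteinized with acetonitrile containing 0.1% TFA. Parent, aspirin and metabolites quantified by RP-HPLC, calibration 1–200 μM. Pseudo-first-order half-life; peak aspirin expressed as % of initial carbonate. At least triplicate.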

The species named for another data set is Homo sapiens. As to the kind of experiment: Chemical stability of compound in human serum assessed as maximal amount of aspirin released. The data set is classed as ADME. The gist of the method: as §5
Data set [7] is described as follows: Antiaggregatory activity in plasma rich human platelets assessed as inhibition of collagen-induced platelet aggregation preincubated for 10 mins before collagen challenge measured 10 mins after stimulus addition. The data set is classed as functional. A digest of the protocol: as §2
Data set [8] can be described thus: Chemical stability of the compound in phosphate buffer assessed as unchanged compound after 3 hrs at pH 7.4 by RP-HPLC analysis. The data set is classed as physicochemical. The note with it: read-out: Stability. A digest of the protocol:
as §4

`O=[N+]([O-])OCCCc1ccc(O)cc1`: the results for the EC50 in the data set on Aorta [1] and in the data set with Aorta [2] were 1 µM and over 100 µM, respectively.

In the case of `Oc1ccc(-c2cc(=S)ss2)cc1`, the outcome in the data set on Platelet was inactive. Also, the concentration giving a half-maximal response (EC50) (as a rule, the midpoint of the concentration-response curve) in the data set on Aorta [3] was determined as 17 µM; with Aorta [4], 5.9 µM.

Turning to `CC(=O)Oc1ccccc1C(=O)OCOC(=O)Oc1ccc(CCCO[N+](=O)[O-])cc1`, the remaining at 3 h in [5] and in data set [8] was 98% each time. Moreover, the half-life (in general, how long it takes for the measured level to halve) at 200 µM in data set [6] came out at 1.6 min. Moreover, the Activity in the data set listed under Homo sapiens is given as 40%. Moreover, the IC50 (commonly the point on the concentration scale where inhibition reaches its midpoint) in [7] worked out at 68 µM.

For `O=[N+]([O-])OCCCO` [ABRUCOMSTAT], in the data set with Platelet, the result was inactive. For the same molecule, the half-maximal effective concentration (EC50) in the data set on Aorta [1] was 4 µM; in the data set on Aorta [2] it was over 100 µM.

Consider `CC(=O)Oc1ccccc1C(=O)OCOC(=O)OCC(CO[N+](=O)[O-])O[N+](=O)[O-]` (configuration not stated), for which the remaining at 3 h worked out at 98% in [5] and 85% in [8]. For the same molecule, the half-life at 200 µM in data set [6] was under 1 min. In addition, in the data set listed under Homo sapiens, the Activity stood at 25%. In addition, the half-inhibitory concentration (IC50) in data set [7] was 93 µM.

`CC(=O)Oc1ccccc1C(=O)OCOC(=O)OCCCO[N+](=O)[O-]`: the remaining at 3 h in [5] and in [8] was 98% each time. Also, in data set [6], the half-life at 200 µM is under 1 min. In addition, in the data set listed under Homo sapiens, the Activity came out at 9%. The IC50 in [7] was determined as 194 µM.

On to `CC(=O)Oc1ccccc1C(=O)OCOC(=O)Oc1ccc(-c2cc(=S)ss2)cc1`, for which the results for the remaining at 3 h in data set [5] and in [8] were 96% and 80%, respectively. Also, the half-life at 200 µM in [6] turned out to be 2.1 min. Further, the Activity in the data set filed under Homo sapiens is 36%. The IC50 in data set [7] turned out to be 150 µM.

As to `O=[N+]([O-])OCC(Cc1ccc(O)cc1)O[N+](=O)[O-]` (configuration not stated), the result with Platelet was inactive. Besides, the EC50 is 0.13 µM in the data set with Aorta [1] and over 100 µM in the data set with Aorta [2].

In the case of `OCCOc1ccc(-c2cc(=S)ss2)cc1`, the EC50 with Aorta [3] came to 16 µM; in the data set with Aorta [4] it was 8 µM.

Consider `CC(=O)Oc1ccccc1C(=O)OCOC(=O)OCCOc1ccc(-c2cc(=S)ss2)cc1`, for which the remaining at 3 h amounted to 98% in data set [5] and 96% in data set [8]. Moreover, the half-life at 200 µM in [6] was determined as 3 min. Besides, in the data set filed under Homo sapiens, the Activity was found to be 42%. In data set [7], the half-inhibitory concentration (IC50) is 16 µM.

As to `CC(=O)Oc1ccccc1C(=O)O` [ASPIRIN], the remaining at 3 h in data set [5] and in data set [8] was 90% throughout. Besides, in data set [6], the half-life at 200 µM was 63 min. In addition, the concentration for half-maximal inhibition (IC50) in [7] worked out at 54 µM.

Turning to `CC(=O)Oc1ccccc1C(=O)OCOC(=O)Oc1ccc(CC(CO[N+](=O)[O-])O[N+](=O)[O-])cc1` (configuration not stated), the remaining at 3 h worked out at 98% in data set [5] and 95% in data set [8]. Also, the half-life at 200 µM in data set [6] came to 2.2 min. In addition, in the data set filed under Homo sapiens, the Activity turned out to be 34%. Further, the IC50 in data set [7] came out at 103 µM.
